A short description of assay [1]: Transcription level in human HEK293T cells nuclear extract fused with Gal4-VP16 at 10 uM in presence of ATP by phosphorimaging analysis relative to control. To be noted: HEK-293T.
Assay [2] has as its target Cyclin-dependent kinase 9 (Homo sapiens) (UniProt P50750). Kind of assay: Inhibition of CDK9 in human HeLa cells assessed as upregulation of serine 2 phosphorylation at 10 uM incubated for 1 hr by chromatin immunoprecipitation assay. In kind it is cell-based.
The target of assay [3] is Tyrosine-protein kinase ABL2 (Homo sapiens, UniProt P42684). Kind of assay: Inhibition of ABL2 (unknown origin) incubated for 120 mins in presence of 33P-ATP by radiometric kinase assay. The essentials:
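Radiometric panel assay, 10-dose mode: serial dilutions from […], in duplicate, at 1 μM ATP. Incubated 120 min at room temperature, then spotted on P81 paper, acid-washed and counted. Values are means.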

The next assay deals with A549. The assay can be described thus: Transcription level in human A549 cells nuclear extract fused with Gal4-VP16 at 10 uM in presence of ATP by phosphorimaging analysis relative to control.
Assay [4] in a line: Induction of apoptosis in human Acute myeloid leukemic cell at 10 uM incubated for 24 hrs by Annexin V-FITC/PI staining based flow cytometric analysis relative to control. The format is functional, Leukemia cell. The essentials: (§1)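 Cells grown at 37°C, 5% CO2 (A549, HeLa, MCF7 in DMEM high glucose; HCT116 in McCoy's 5A; THP1 and primary AML M4 apheresis blasts in RPMI1640), exposed to inhibitor or DMSO for 24 h. Apoptotic fraction by flow cytometry after annexin V-fluorescein/propidium iodide double staining. Means ± SD of three biological replicates; AML blasts from one patient, three technical replicates. Student's t-test versus DMSO/untreated.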

Assay [5] can be described thus: Inhibition of CDK2/Cyclin A (unknown origin) using ULight MBP peptide as substrate in presence of ATP incubated for 1 hr by FRET based LANCE Ultra KinaSelect screen assay. On the set-up: species or system Homo sapiens. The gist of the method: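 Time-resolved FRET kinase assay with purified CDK-cyclin pairs. ULight MBP peptide substrate was 50 nM final. Buffer was 50 mM HEPES-KOH pH 7.5, 10 mM MgCl2, 1 mM EGTA and 2 mM DTT, with ATP at each kinase's KM (CDK2-cyclin A 3 μM). Reactions ran 1 h at room temperature, then 2 nM Eu-labelled anti-phospho antibody was added for detection. IC50 given as mean ± SD.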
(In general: In TR-FRET formats the signal depends on donor and acceptor labels being close together.)

The target in assay [6] is Cyclin-dependent kinase 9 (Homo sapiens) (UniProt P50750). The assay can be described thus: Inhibition of CDK9 in human HeLa cells assessed as upregulation of RNAPII expression at 10 uM incubated for 1 hr by chromatin immunoprecipitation assay. In kind it is cell-based.
Assay [7] can be described thus: Selectivity ratio of IC50 for inhibition of CDK9/Cyclin T1 (unknown origin) to IC50 for inhibition of CDK4/Cyclin D1 (unknown origin).
In assay [8] the target is Cyclin-dependent kinase 9 (Mus musculus) (UniProt Q99J95). Kind of assay: Inhibition of CDK9 in mouse Embryonic stem cell assessed as downregulation of Serine 2 phosphorylation by measuring fold decrease at 10 uM incubated for 90 mins by Western blotting analysis. In kind it is cell-based. The gist of the method:
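Mouse embryonic stem cells treated with 10 μM inhibitor or DMSO for 90 or 180 min; whole-cell Western blot for RNAPII CTD Ser2-P. Band signals quantified densitometrically and normalised to total RNAPII.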

A further assay has as its system THP-1. Kind of assay: Induction of apoptosis in human THP-1 cells at 10 uM incubated for 24 hrs by Annexin V-FITC/PI staining based flow cytometric analysis relative to control. The format is functional. The essentials:
as §1

In assay [9] the target is Cyclin-dependent kinase 9 (Homo sapiens) (UniProt P50750). Kind of assay: Inhibition of CDK9 in human HeLa cells assessed as downregulation of Serine 2 phosphorylation by measuring fold decrease at 10 uM incubated for 60 mins by Western blotting analysis. The format is cell-based. (In western blotting, separated proteins are transferred to a membrane and probed.)
Another assay deals with HEK-293T. Kind of assay: Inhibition of transcription in human HEK293T cells nuclear extract fused with Gal4-VP16 at 10 uM in presence of ATP and KCL by phosphorimaging analysis. In kind it is functional, subcellular. To be noted: Nucleus. The essentials: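 In vitro transcription from the adenovirus core promoter (Gal-ML, 380 bp G-free cassette), soluble or bead-immobilised template, using HEK293T nuclear extract supplemented with recombinant Gal4-VP16. ATP 60 μM (low), 100 μM, or 500 μM (high); magnesium varied in one series. Transcripts quantified by phosphorimaging.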

Active and inactive are the calls of the source. The calls are words filed in the database; no cut-off is given here.

Sequence of Cyclin-dependent kinase 9 (Homo sapiens) (P50750 whole entry, the tested form may be a part): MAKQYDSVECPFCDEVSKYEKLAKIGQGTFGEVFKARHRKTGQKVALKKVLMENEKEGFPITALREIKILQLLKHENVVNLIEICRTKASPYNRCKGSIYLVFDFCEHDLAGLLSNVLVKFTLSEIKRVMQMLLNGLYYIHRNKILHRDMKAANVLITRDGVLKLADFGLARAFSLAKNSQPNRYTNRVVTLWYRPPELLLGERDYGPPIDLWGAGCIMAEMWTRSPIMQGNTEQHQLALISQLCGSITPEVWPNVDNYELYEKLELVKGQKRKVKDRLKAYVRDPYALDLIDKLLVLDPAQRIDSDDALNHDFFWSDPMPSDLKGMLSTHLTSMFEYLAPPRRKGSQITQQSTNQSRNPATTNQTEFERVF
Sequence of Cyclin-dependent kinase 9 (Mus musculus) (Q99J95 whole entry): as the sequence (P50750 whole entry, the tested form may be a part) above, with S17T, R37K, K40Q, N258K, Y262F counted along it
Sequence of Tyrosine-protein kinase ABL2 (P42684 whole entry): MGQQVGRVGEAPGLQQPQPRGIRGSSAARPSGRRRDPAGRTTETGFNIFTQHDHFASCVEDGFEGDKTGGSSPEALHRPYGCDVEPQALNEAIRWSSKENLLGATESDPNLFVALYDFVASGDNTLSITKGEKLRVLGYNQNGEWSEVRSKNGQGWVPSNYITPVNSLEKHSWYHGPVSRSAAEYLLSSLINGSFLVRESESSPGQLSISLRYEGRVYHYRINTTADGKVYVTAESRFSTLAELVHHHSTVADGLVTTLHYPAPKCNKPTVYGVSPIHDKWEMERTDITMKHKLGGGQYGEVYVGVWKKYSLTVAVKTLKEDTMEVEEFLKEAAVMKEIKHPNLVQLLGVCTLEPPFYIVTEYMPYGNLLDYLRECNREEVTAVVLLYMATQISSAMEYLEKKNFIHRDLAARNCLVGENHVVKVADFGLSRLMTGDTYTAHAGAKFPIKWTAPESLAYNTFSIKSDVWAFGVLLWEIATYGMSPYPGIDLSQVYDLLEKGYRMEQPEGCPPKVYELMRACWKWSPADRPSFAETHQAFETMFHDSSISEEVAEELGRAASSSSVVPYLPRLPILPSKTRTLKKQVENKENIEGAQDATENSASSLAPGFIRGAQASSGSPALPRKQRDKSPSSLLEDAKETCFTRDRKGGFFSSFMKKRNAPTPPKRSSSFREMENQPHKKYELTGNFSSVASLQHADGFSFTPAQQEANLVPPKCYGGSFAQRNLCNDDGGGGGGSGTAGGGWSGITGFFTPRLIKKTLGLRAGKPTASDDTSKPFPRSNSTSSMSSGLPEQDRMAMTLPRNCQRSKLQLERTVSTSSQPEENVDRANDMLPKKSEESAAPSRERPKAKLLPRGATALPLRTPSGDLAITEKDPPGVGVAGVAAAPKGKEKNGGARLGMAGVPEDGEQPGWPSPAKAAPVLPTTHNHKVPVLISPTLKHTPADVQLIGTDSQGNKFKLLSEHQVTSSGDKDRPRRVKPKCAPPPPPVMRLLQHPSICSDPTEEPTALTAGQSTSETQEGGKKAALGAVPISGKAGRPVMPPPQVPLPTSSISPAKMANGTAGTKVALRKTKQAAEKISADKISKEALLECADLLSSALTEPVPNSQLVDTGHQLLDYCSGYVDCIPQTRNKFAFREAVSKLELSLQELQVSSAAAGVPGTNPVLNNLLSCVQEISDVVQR

As to `COc1ccccc1-c1cc(Nc2cccc(NS(C)(=O)=O)c2)ncn1`, the level, % of control at 10 µM (in assay [1]; in the assay with A549) was 20% in each case. In addition, the inhibition entry (in assay [2]; in assay [6]; with HEK-293T) was “Active” each time. Besides, the figures for the IC50 in assay [3] and in assay [5] were 3.64 µM and 2.44 µM, respectively. The results for the Activity (in assay [4]; in the assay on THP-1) were more than 60% and 45%, respectively. Also, in [7], the Ratio IC50 turned out to be 210. Besides, the fold change (FC) in [8] and in [9] was 1.6 in each case.
